Measured values: ChEMBL document CHEMBL1649109, “Antiparasitic activities and toxicities of individual enantiomers of the 8-aminoquinoline 8-[(4-amino-1-methylbutyl)amino]-6-methoxy-4-methyl-5-[3,4-dichlorophenoxy]quinoline succinate” (Antimicrob Agents Chemother, 2008)
Calls of active or inactive are those of the source. The calls are words filed in the database; no cut-off is given here.

How the values were obtained:
[1] = system: Leishmania donovani; experiment: Antileishmanial activity against Leishmania donovani HU3 infected in mouse assessed as inhibition of parasite burden at 15 mg/kg/day, sc for 5 days administered 7 days post-infection measured 14 days post-infection; assay type: functional, organism-based
Method in brief: (§1)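 Mice infected intravenously with 1 × 10^7 L. donovani (MHOM/ET/67/HU3) amastigotes. Starting 7 days post-infection, sodium stibogluconate was given subcutaneously once daily for 5 days, with doses expressed as SbV. Mice were killed 14 days post-infection. Parasite burdens were counted on liver impression smears and compared with an untreated control group. ED50 was obtained by linear regression.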

[2] = system: Leishmania donovani; experiment: Antileishmanial activity against Leishmania donovani HU3 infected in mouse assessed as inhibition of parasite burden administered subcutaneously once daily for 5 days after 7 days post-infection measured 14 days post-infection; assay type: functional, organism-based; method in brief: as §1
[3] = system: Leishmania donovani; experiment: Antileishmanial activity against Leishmania donovani HU3 infected in mouse assessed as inhibition of parasite burden at 5 mg/kg/day, sc for 5 days administered 7 days post-infection measured 14 days post-infection; assay type: functional, organism-based; method in brief: as §1
[4] = system: Leishmania donovani; experiment: Antileishmanial activity against Leishmania donovani HU3 infected in mouse assessed as inhibition of parasite burden at 45 mg/kg/day, sc for 5 days administered 7 days post-infection measured 14 days post-infection; assay type: functional, organism-based; method in brief: as §1
[5] = system: Canis familiaris; experiment: Toxicity in Beagle dog assessed as increase in methemoglobin level at 6.4 mg/kg/day, po between 7 to 11 days; assay type: organism-based, Canis lupus familiaris; design: route oral; conditions: in vivo
Method in brief: (§2)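 Beagle dogs, 8-9 months old, given drug as bulk powder in gelatin capsules orally on days 1-4, at 0.0116 mmol/kg/day as base. Daily clinical observation. Methemoglobin measured by co-oximetry from jugular or cephalic blood, predose on days 1, 2 and 4, then through day 29.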

[6] = system: Plasmodium berghei; experiment: Antimalarial activity against Plasmodium berghei KBG-173 infected in Swiss(CD-1) mouse assessed as survival at 1 mg/kg/day, po treated for 3 days measured on day 34; assay type: functional, organism-based
Method in brief: (§3)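 CD-1 mice, 5 weeks old, male or female, groups of five, infected with 5 × 10^4 P. berghei KBG-173 parasitized erythrocytes. Drug in 0.5% hydroxyethylcellulose/0.1% Tween 80, given orally once daily on days 3, 4 and 5 post-infection. Parasitemia from blood films on day +6. Read-out also includes increase in mean survival time over controls and survivors at day +34.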

[7] = system: Plasmodium berghei; experiment: Antimalarial activity against Plasmodium berghei KBG-173 infected in Swiss(CD-1) mouse assessed as parasitemia at 1 mg/kg/day, po treated for 3 days measured on day 6
[8] = system: Pneumocystis carinii; experiment: Antimicrobial activity against Pneumocystis carinii infected BALB/c mouse at 0.1 mg/kg/day, po after 21 days administered 4 weeks postinfection by methenamine silver nitrate staining method; assay type: functional, organism-based
[9] = system: Mus musculus; experiment: Toxicity in Plasmodium berghei KBG-173 infected Swiss(CD-1) mouse at 64 mg/kg/day, po treated for 3 days; assay type: organism-based; design: route oral; conditions: in vivo, 72 h
Method in brief: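 CD-1 mice infected with 5 × 10^4 P. berghei KBG-173 parasitized erythrocytes. Drug in 0.5% hydroxyethylcellulose/0.1% Tween 80, given orally on days 3-5 post-infection, 7 mice per dose. Blood films on day +6 and weekly to day +60. Mortality tabulated for 60 days; blood-film-negative survivors counted as cured.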

[10] = system: Plasmodium berghei; experiment: Antimalarial activity against Plasmodium berghei KBG-173 infected in Swiss(CD-1) mouse assessed as survival at 0.25 mg/kg/day, po treated for 3 days measured on day 34; assay type: functional, organism-based; method in brief: as §3
[11] = system: Canis familiaris; experiment: Toxicity in Beagle dog assessed as survival at 5.3 mg/kg/day, po after 4 days; assay type: organism-based, Canis lupus familiaris; design: route oral; conditions: in vivo, 96 h; method in brief: as §2
[12] = system: Leishmania donovani; experiment: Antileishmanial activity against Leishmania donovani HU3 infected in mouse assessed as inhibition of parasites in liver at 10 mg/kg/day, po treated for 5 days administered 7 days postinfection measured after 14 days post-infection; assay type: functional
Method in brief: (§4)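 L. donovani HU3 amastigotes, 1 × 10^7 given IV to mice. From day 7 post-infection, dosed orally once daily for 5 days in 0.25% methylcellulose-10% ethanol; reference stibogluconate given SC. Mice killed at day 14 post-infection. Parasite burden counted on liver impression smears against untreated controls. ED50 from linear regression, with 95% confidence limits.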

[13] = system: Plasmodium berghei; experiment: Antimalarial activity against Plasmodium berghei KBG-173 infected in Swiss(CD-1) mouse assessed as parasitemia at 0.25 mg/kg/day, po treated for 3 days measured on day 6
[14] = system: Leishmania donovani; experiment: Antileishmanial activity against Leishmania donovani HU3 infected in mouse assessed as inhibition of parasites in liver at 5 mg/kg/day, po treated for 5 days administered 7 days postinfection measured after 14 days post-infection; assay type: functional; method in brief: as §4
[15] = system: Pneumocystis carinii; experiment: Antimicrobial activity against Pneumocystis carinii infected BALB/c mouse at 1.3 mg/kg/day, po after 21 days administered 4 weeks postinfection by Giemsa staining; assay type: functional, organism-based
Method in brief: (§5)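 Female BALB/c mice, 6-8 weeks, immunosuppressed with dexamethasone […] in drinking water, then inoculated transtracheally with 10^6 P. carinii. From 4 weeks post-inoculation, drug given in drinking water for 3 weeks, 10 mice/group, intake monitored. Lung impression smears stained with Giemsa or methenamine silver, read blinded. Graded 0-5 on a log scale; group mean ± SE.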

[16] = system: Pneumocystis carinii; experiment: Antimicrobial activity against Pneumocystis carinii infected BALB/c mouse at 1.3 mg/kg/day, po after 21 days administered 4 weeks postinfection by Giemsa staining method; assay type: functional, organism-based; method in brief: as §5
[17] = system: Canis familiaris; experiment: Toxicity in Beagle dog assessed as survival at 6.4 mg/kg/day, po after 4 days; assay type: organism-based, Canis lupus familiaris; design: route oral; conditions: in vivo, 96 h; method in brief: as §2
[18] = system: Leishmania donovani; experiment: Antileishmanial activity against Leishmania donovani HU3 infected in mouse assessed as inhibition of parasites in liver at 100 mg/kg/day, po treated for 5 days administered 7 days postinfection measured after 14 days; assay type: functional; method in brief: as §4
[19] = system: Pneumocystis carinii; experiment: Antimicrobial activity against Pneumocystis carinii infected BALB/c mouse at 0.25 mg/kg/day, po after 21 days administered 4 weeks postinfection by Giemsa staining method; assay type: functional, organism-based; method in brief: as §5
[20] = system: Canis familiaris; experiment: Toxicity in Beagle dog assessed as survival at 6.7 mg/kg/day, po after 4 days; assay type: organism-based, Canis lupus familiaris; design: route oral; conditions: in vivo, 96 h; method in brief: as §2
[21] = system: Plasmodium berghei; experiment: Antimalarial activity against Plasmodium berghei KBG-173 infected in Swiss(CD-1) mouse assessed as mean survival time at 0.25 mg/kg/day, po treated for 3 days; assay type: functional; method in brief: as §3
[22] = system: Leishmania donovani; experiment: Antileishmanial activity against Leishmania donovani HU3 infected in mouse assessed as inhibition of parasites in liver at 0.4 mg/kg/day, po treated for 5 days administered 7 days postinfection measured after 14 days post-infection; assay type: functional; method in brief: as §4
[23] = system: Pneumocystis carinii; experiment: Antimicrobial activity against Pneumocystis carinii infected BALB/c mouse at 0.25 mg/kg/day, po after 21 days administered 4 weeks postinfection by methenamine silver nitrate staining method; assay type: functional, organism-based; method in brief: as §5
[24] = system: Plasmodium berghei; experiment: Antimalarial activity against Plasmodium berghei KBG-173 infected in Swiss(CD-1) mouse assessed as mean survival time at 1 mg/kg/day, po treated for 3 days; assay type: functional; method in brief: as §3

Sodium stibogluconate
inhibition [1]: 59.4% | ED50 [2]: 27.7 mg/kg | ED90 [2]: > 45 mg/kg | inhibition [3]: 13.8% | inhibition [4]: 99.3%

COc1cc(C)c2c(Oc3cccc(C(F)(F)F)c3)c(OC)cc(NC(C)CCCN)c2n1 (stereo unspecified) [TAFENOQUINE]
Activity [5]: Toxic

COc1cc(NC(C)CCCN)c2nccc(C)c2c1Oc1ccc(Cl)c(Cl)c1.O=C(O)CCC(=O)O (racemic)
Activity [6]: Active | Activity [7]: 0.1% | Activity [8]: Active | Activity [9]: Toxic | Activity [10]: Active | Activity [11]: Non-toxic | inhibition in vivo at 10 mg/kg/day [12]: 99.8% | Activity [13]: 4.8% | inhibition in vivo at 5 mg/kg/day [14]: 99.2% | Activity [15]: Active | Activity [16]: Active | Activity [17]: Non-toxic | Activity [5]: Toxic | inhibition in vivo at 100 mg/kg/day [18]: 99% | Activity [19]: Active | Activity [20]: Non-toxic | MST [21]: 11.6 days | inhibition in vivo at 0.4 mg/kg/day [22]: 34.1% | Activity [23]: Active | MST [24]: 10.2 days
